Compound activity: PubChem BioAssay, The Scripps Research Institute Molecular Screening Center
Only some compounds are listed: those with a hit (about 2.7% of all), similar ones and a draw of the others.
ASAP1 inh = ASAP1 ArfGAP inhibition; Q9ULH1; ASAP1-stimulated ARF1 GTP hydrolysis, GDP FP detection; inhibition, % at 16.5 µM; hit rate 0.19% among 360,000; AID 624377; in the data active means inhibition above about 25%;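 further: 0% = vehicle with enzyme and substrate and 100% = no enzyme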
Target sequence (Q9ULH1 325-724 limits assumed): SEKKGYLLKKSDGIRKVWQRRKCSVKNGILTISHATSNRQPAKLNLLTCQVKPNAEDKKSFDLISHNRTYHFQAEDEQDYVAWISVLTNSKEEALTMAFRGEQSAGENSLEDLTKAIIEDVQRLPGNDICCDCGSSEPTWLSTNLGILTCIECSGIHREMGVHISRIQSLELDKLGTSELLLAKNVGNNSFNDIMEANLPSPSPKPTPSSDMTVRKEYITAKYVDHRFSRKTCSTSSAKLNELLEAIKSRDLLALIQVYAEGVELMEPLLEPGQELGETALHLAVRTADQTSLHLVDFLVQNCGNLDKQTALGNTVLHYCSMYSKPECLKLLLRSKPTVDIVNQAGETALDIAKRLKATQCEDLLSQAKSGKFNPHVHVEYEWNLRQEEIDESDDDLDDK
ARFGAP1 inh = rat ARFGAP1 inhibition; Q62848; Arfgap1-stimulated ARF1 GTP hydrolysis, GDP FP detection; inhibition, % at 16.5 µM; hit rate 0.26% among 360,000; AID 651572;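 active means inhibition above a per-plate limit, mean inhibition of low control wells plus 3 SD, cut at about 25% in these data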;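 further: 0% = DMSO wells with enzyme and 100% = wells lacking Arfgap1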
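material = rat Arfgap1 catalytic domain, aa 1-136 | also added = human ARF1(Δ1-17)-GTP substrate | compound dosing = one concentration, 16.5 µM, DMSO 1.26% | times = GTP hydrolysis reaction 2 h at 25 °C | measured by = FP, GDP Alexa 633 tracer displaced from anti-GDP antibody, 620/688 nm | evaluation = percent inhibition of Arfgap1-stimulated GTP hydrolysis | replication = single well per compound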
pPAFAH FP inh = inhibitors of human plasma PAF acetylhydrolase (pPAFAH) | Q13093 | recombinant pPAFAH, FP-rhodamine probe fluorescence polarization | inhibition, % at 3.39 µM | hit rate 1.5% among 330,000 | AID 463082;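 active means inhibition above the mean inhibition across the screen plus 3 SD, cut at about 25% in these data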;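 further: inhibitors block binding of the rhodamine activity-based probe so polarization drops; 0% = enzyme with DMSO and 100% = wells lacking pPAFAH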
PAFAH1B3 inh = blocks human PAF acetylhydrolase 1B catalytic subunit 3; hit rate 0.28% among 340,000; Q15102; recombinant PAFAH1B3, FP-rhodamine probe, fluorescence polarization; inhibition, % at 3.39 µM;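 active means inhibition above the screen-wide average of all tested compounds plus 3 SD, cut at about 25% in these data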;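 further: 0% = enzyme with DMSO only and 100% = wells lacking PAFAH1B3 protein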
Target sequence (Q15102 whole entry, looked up): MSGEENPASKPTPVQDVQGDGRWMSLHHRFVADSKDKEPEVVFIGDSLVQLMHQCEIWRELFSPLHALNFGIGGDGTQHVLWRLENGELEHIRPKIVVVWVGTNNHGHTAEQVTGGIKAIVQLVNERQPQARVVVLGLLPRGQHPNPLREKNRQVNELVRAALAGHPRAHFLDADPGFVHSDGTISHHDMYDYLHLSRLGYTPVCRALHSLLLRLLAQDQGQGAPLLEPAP
PAFAH1B2 inh = PAFAH1B2 (human) inhibition. recombinant PAFAH1B2, FP-rhodamine activity probe, fluorescence polarization. inhibition, % at 3.39 µM. hit rate 1.2% among 340,000. AID 492953;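 active means inhibition above the mean of all tested compounds plus 3 SD, cut at about 24% in these data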;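 further: 0% = enzyme with DMSO and 100% = wells lacking PAFAH1B2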
PAFAH2 FP inh = PAFAH2 (human) inhibition; inhibition, % at 3.39 µM; hit rate 0.99% among 340,000; AID 492956; recombinant PAFAH2, FP-rhodamine activity probe, fluorescence polarization; Q99487;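 active means inhibition above the mean over all tested compounds plus 3 SD, cut at about 30% in these data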;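 further: inhibitors block probe labeling of enzyme so polarization drops; 0% = enzyme with DMSO and 100% = wells lacking PAFAH2 protein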
An asterisk follows results filed as active; x = no result shown.

SMILES	ASAP1 inh	ARFGAP1 inh	pPAFAH FP inh	PAFAH1B3 inh	PAFAH1B2 inh	PAFAH2 FP inh
Cc1cc(C(=O)OCC(=O)Nc2ccccc2C)c(C)o1	4	-10	4	0	2	28
O=C(NNC(=O)c1cc2ccccc2cc1O)Nc1ccc(F)cc1F	-7	-3	26*	29*	6	-8
CSc1nc(N)nc(SCC(=O)Nc2ccc(Cl)cc2)c1C#N	10	1	-14	-7	-4	-25
CCSc1n[nH]c2nc3c(c(=O)n12)C1(CCCCC1)Cc1ccccc1-3	5	-5	4	3	82*	58*
C[C@H](CO)N1C[C@H](C)[C@H](CN(C)Cc2ccc(-c3ccccc3)cc2)Oc2ccc(NS(=O)(=O)c3ccccc3)cc2CC1=O	x	x	34*	-1	5	0
CSc1nc(N)nc(SCCS(=O)(=O)c2ccc(Cl)cc2)c1C#N	6	-6	-4	-8	25*	-3
CCCc1nc2c(C)cc(Br)cn2c1Cc1ccc(C)cc1	4	5	x	x	x	x
CC(C)(C)c1ccc(C(=O)N2CCNCC2)cc1	3	-7	27*	6	1	-3
C#CCNC(=O)C[C@H]1C[C@@]2(C(=O)OC)C(=C[C@H](C(C)(C)C)O[C@@H]2C)N(Cc2ccccc2)C1=O	9	3	x	x	x	x
Cc1cc(C)nc(Nc2nc3ccccc3s2)n1	-4	-13	0	4	1	0
CC(=O)N1CCN(c2ccccc2NC(=O)COc2ccc(Br)cc2)CC1	4	-14	5	0	5	7
O=C(Oc1cc2oc(=O)cc(-c3ccccc3)c2cc1Cl)C1CCCCC1	3	4	4	5	47*	-1
CC(=C1N=C(c2ccccc2)OC1=O)c1cccs1	7	16	x	x	x	x
O=C(C(=O)N1CCC(CNS(=O)(=O)c2cccc(C(F)(F)F)c2)CC1)c1cc2ccccc2o1	-8	-1	x	x	x	x
CCC(C)C(NC(=O)OCc1ccccc1)C(=O)OCN1C(=O)c2ccccc2C1=O (stereo not drawn)	6	10	33*	4	-4	13
CC(=O)c1ccc(NC(=S)NC2CCCC(C)C2C)cc1 (stereo not drawn)	2	4	34*	3	8	-3
O=C(COC(=O)Cc1ccsc1)Nc1cccc(F)c1	-6	-2	29*	3	9	17
C[C@H](CO)N1C[C@H](C)[C@@H](CN(C)S(=O)(=O)c2ccc(F)cc2)Oc2cc(Br)ccc2S1(=O)=O	2	5	x	x	x	x
O=C(O)c1ccccc1NC(c1ccccc1)c1ccc(Cl)cc1 (stereo not drawn)	-6	-9	16	12	41*	3
Cc1ccc(S(=O)(=O)N2CCCC(C(=O)NCCC3=CCCCC3)C2)cc1 (stereo not drawn)	12	-1	1	4	15	-2
Nc1nc2c(ncn2[C@@H]2O[C@H](C(=O)NCC3CCCCC3)[C@@H](O)[C@H]2O)c(=O)[nH]1	-5	10	x	x	x	x
CCCCCCC[C@@H](C/C=C/CCC(=O)N(C)C/C(=C/Cl)C/C(=C\C(=O)N1CC(OC)=CC1=O)OC)OC	6	-12	28*	7	3	8
CCc1c(-c2ccc(Br)cc2)ncn1CCc1ccccc1OC	-3	-7	x	x	x	x
COC(=O)c1ccc(S(=O)(=O)NCc2ccc(OC)cc2)n1C	-1	-2	0	7	29*	4
C=CCN=C1NC(c2ccccc2C(F)(F)F)C(C(=O)OC)=C(C)N1Cc1cccc(C(F)(F)F)c1 (stereo not drawn)	-2	11	x	x	x	x
SMILES	ASAP1 inh	ARFGAP1 inh	pPAFAH FP inh	PAFAH1B3 inh	PAFAH1B2 inh	PAFAH2 FP inh
CSc1ccc(CN(C)C(=O)c2ccc(S(=O)(=O)Nc3c(C)n(C)n(-c4ccccc4)c3=O)cc2)cc1	-3	7	x	6	5	4
CC(C)(C)CC(C)(C)c1ccc(OCCOCC[N+](C)(C)Cc2ccccc2)cc1	0	6	26*	-9	21	2
O=C(CSc1nc2ccccc2s1)NNC(=S)Nc1ccccc1	2	-14	1	3	4	-2
C=CC[C@]12C[C@@]3(O[C@H](c4ccc(C(F)(F)F)cc4)N=C3C[C@H](c3ccc(OC)cc3)[C@H]1C)N(Cc1ccncc1)C2=O	3	-5	x	x	x	x
CC(=O)c1sc(Nc2ccccn2)nc1C	6	26*	3	1	-5	-4
Cc1cc2oc3ccc(NCCCN4CCOCC4)cc3c(=O)c2cc1C	-16	5	13	10	0	1
COC(=O)C1=C(C)N(Cc2ccc(C(F)(F)F)cc2)C(=NCc2ccccc2C(F)(F)F)NC1c1ccccc1C(F)(F)F (stereo not drawn)	4	7	x	x	x	x
O=C(Nc1ccccc1Cl)Oc1ccc(-c2ccccc2)cc1	11	9	6	7	60*	-1
CCc1ccc(S(=O)(=O)/N=C2\C=C(NS(=O)(=O)c3ccccc3)C(=O)c3ccccc32)cc1	11	-2	x	6	0	34*
C[C@H](CO)N1C[C@H](C)[C@@H](CN(C)C(=O)NC2CCCCC2)Oc2c(NC(=O)Nc3ccc(C(F)(F)F)cc3)cccc2C1=O	8	6	1	-5	8	-4
O=C(COC(=O)c1cccs1)NC12CC3CC(CC(C3)C1)C2	6	0	3	1	-3	2
Cc1cc(C)c2nc(NNC(=O)c3cc(=O)c4ccccc4o3)sc2c1	-3	-14	26*	22	8	16
CCCCNC(=O)C[C@H]1C[C@@]2(C(=O)OC)C(=C[C@H](C(C)(C)C)O[C@@H]2C)N(Cc2ccccc2)C1=O	-4	-5	x	x	x	x
O=C(Nc1ccc(OC(F)(F)F)cc1)c1[nH]ncc1[N+](=O)[O-]	-5	-1	18	6	3	37*
Cc1ccc(-c2nc(Nc3ccc(O)cc3)c3ccccc3n2)cc1	6	4	26*	22	2	-2
CC(=O)Nc1ccc(S(=O)(=O)N2CCC(C(=O)NCCc3ccc(Cl)cc3)CC2)cc1	16	8	x	0	27*	0
O=C(Nc1ccc(CN2CCOCC2)cc1)c1ccc(-c2cccc([N+](=O)[O-])c2)o1	37*	37*	8	5	5	-3
O=S1(=O)CC(c2ccccc2)=NN=C(c2ccccc2)C1	-4	11	x	x	x	x
Cc1cc(C)c(C(=O)COC(=O)c2ccc(NC(=O)CC#N)cc2)cc1C	9	9	25*	-9	-13	-23
